Data: ChEMBL document CHEMBL4513216, “Probing the Open Global Health Chemical Diversity Library for Multistage-Active Starting Points for Next-Generation Antimalarials” (ACS Infect Dis, 2020)

Assay: Toxicity liver stage against HepG2, at 10uM
Format: cell-based
Design: test concentration 10 uM, cell line HepG2-A16-CD81EGFP
Conditions: human, HepG2-A16-CD81EGFP cells; read-out: INHIBITION
How it was run: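 Uninfected HepG2-A16-CD81EGFP cells, 3 × 10^3 per well, 1536-well, plated on prespotted compound at 10 μM final, parasite-free screening media added to match infected plates; puromycin 10 μM positive, DMSO 0.5% negative; run in parallel with 48 h PbLuc assay at 37 °C, 5% CO2; viability by CellTiter-Glo luminescence, normalized to controls.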

Structure (SMILES)	cytotoxicity at 10 µM [%]
Cc1ccc(CN2CC[C@H](c3nc4cccc(C(N)=O)c4[nH]3)C2)cc1	35.1
O=C1CC2(CCN(Cc3cccs3)C2)CN1c1cccc(F)c1 (stereo unspecified)	-148
Cc1cc(-c2cnc(N3CCCCCC3)nc2-c2cccnc2C)on1	-8.75
Cc1ccccc1-n1cnc(Cl)c1CO	8.48
COCCCNC(=O)CN(C)C(C)c1nc(C(C)C)no1 (stereo unspecified)	8.24
COc1ccc(CN2CCn3cccc3C2C)cc1F (stereo unspecified)	-2.63
Cc1cc(C2CCCN(Cc3cccnc3)C2)n[nH]1 (stereo unspecified)	9
Cc1nnc(CN2CCN(Cc3nccn3C)CC2)n1C	-2.4
CC1CN(Cc2cccc(CN)c2)CCO1 (stereo unspecified)	-8.99
CS(=O)(=O)NCC1CCCCN1C(=O)c1ccsc1 (stereo unspecified)	0.555
Cn1c(C2CCCN2C(=O)CN2CSCC2=O)nc2ccccc21 (stereo unspecified)	7.81
O=C(O)c1ncccc1OCC(F)(F)F	-8.76
OCCOc1ccc(NCc2cccnc2)cn1	1.04
COc1ccc(-n2cnnc2SCC(=O)N(C)C(C)C)cn1	16.7
CCOCc1cccc(NC(=O)C2COCCO2)c1 (stereo unspecified)	3.96
CN1CCN(Cc2ccccc2CNC(=O)c2cc(Br)ccc2F)CC1	6.37
CN(Cc1cccs1)C(=O)CN1CCCCC1Cn1cncn1 (stereo unspecified)	8.97
Cc1cc(N2CCC(N(C)Cc3cccnc3)C2=O)n(C)n1 (stereo unspecified)	-9.98
CCC(C(=O)Nc1ccc(-c2nc(C)n[nH]2)cc1)N1CCCC1=O (stereo unspecified)	-44.8
CC(=O)N1CCc2nc(-c3ccccc3)nc(NC(C)C)c2CC1	-119
Cc1nc([C@H]2C[C@@H]3CCN(Cc4ccc5c(c4)OCO5)C[C@H]3O2)no1	-110
COc1cccc(N2CCN(Cc3nccn3C(C)C)CC2=O)c1	1.85
Cc1cc(-c2nn(C)c(Cl)c2CN2CCN(C)C(C(=O)O)C2)no1 (stereo unspecified)	-0.0938

Structure (SMILES)	cytotoxicity at 10 µM [%]
CSc1ccc(CN(C(=O)c2cc[nH]n2)C2CC2)cc1	-44.4
Cc1ccccc1C1CCN(CCn2cc(-c3cccc(O)c3)nn2)C1 (stereo unspecified)	18.2
Cn1cc(CN2CCCC(CCc3ccc(F)cc3)C2)cn1 (stereo unspecified)	-12.6
O=C(CCC(F)(F)F)N1CCCC2(CCC(=O)N(CC3CC3)C2)C1 (stereo unspecified)	7.4
Nc1nc2c(c(N3CCCC(OCc4ccccn4)C3)n1)CCNCC2 (stereo unspecified)	-11.4
Cc1cc(NCCN2CCNC2=O)nc2cc3c(cc12)CCC3	2.97
N#Cc1ccc(N2CCCC(CO)(CCOc3ccccc3)C2)nc1 (stereo unspecified)	17.4
COc1cccc(-c2n[nH]cc2-c2nc(CC3CCN(C)CC3)no2)c1	-9.98
CCN(CCO)C[C@@H]1CN(C(=O)c2ccc(C)s2)C[C@@H]1CO	12.1
Cc1cc(-c2cnn(CCNC(=O)C3CC3)c2C2CC2)on1	11.7
COc1ccc(CNC(C)Cn2cccn2)cc1F (stereo unspecified)	-0.544
CN1CCN(C2CCN(Cc3nc(-c4ccoc4)no3)CC2)C1=O	-2.83
CN(Cc1ccc2c(c1)OCCO2)Cc1nc2c(cnn2C)c(=O)[nH]1	-4.45
CCc1nnc2n1CCN(CC(=O)N1CCc3ccccc3C1)C2	-7.83
CNC(=O)c1ccc(C(=O)N2CCCC2c2cnn(C)c2)cn1 (stereo unspecified)	-6.41
CN1CCC2(CC1)CC(NC(=O)c1csnn1)c1ccccc1O2 (stereo unspecified)	-95.4
NC(=O)CC1CC2(CCNCC2)c2cc(F)ccc21 (stereo unspecified)	-107
COc1cc(CNCc2ccnc(N3CCCC3)c2)cc(OC)c1	8.8
O=C(c1cccnc1)N1CCC2(CCN(C(=O)c3ccco3)CC2)C1	-91.6
CCC(=O)N1CCC2(CC1)C(c1cccnc1)CC(=O)N2CCOC (stereo unspecified)	-94.1
O=C1NC2(CCN(Cc3cccs3)CC2)CC1c1ccncc1 (stereo unspecified)	1.2
COCC(=O)N1CCCC(c2cc(C(F)F)n3ncnc3n2)C1 (stereo unspecified)	-8.43
CN(C)C(=O)CN1C[C@H]2CC[C@@H](C1)N(Cc1ccccc1OCCO)C2	8.79
